One block for each molecule: values may come before it.
How the values were obtained:
Escherichia coli [1] = assay: Inhibition of Escherichia coli MurD ligase assessed as residual activity at 250 uM by colorimetry; values are per cent of control
[2] = Inhibition of Escherichia coli MurD ligase assessed as conversion of D-[14C]Glu to UDP-MurNac-L-Ala by radioactivity assay
Summary of the method: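 Incubated 37 C for 30 min, stopped with acetic acid. Substrate and product separated by TLC and quantified by radioactivity scanning. IC50 from residual activities at seven concentrations.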

Enterococcus faecalis = assay: Antimicrobial activity against Enterococcus faecalis ATCC 29212 by macrodilution method
Escherichia coli [3] = assay: Antimicrobial activity against Escherichia coli ATCC 25922 by microdilution method; format: functional; conditions: in the assay text read “macrodilution” for “microdilution”
Summary of the method: (§1)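 Broth macrodilution in cation-adjusted Mueller–Hinton broth. Stock 2 mg/mL in DMSO, serially diluted to final 0.016–128 μg/mL. Inoculum from four colonies of a fresh overnight culture, adjusted to 0.5 McFarland and diluted to approximately 10^5 CFU/mL, then mixed 1:1 with drug. Incubated 35 C for 18–24 h. MIC is the lowest concentration giving complete inhibition of visible growth. QC with S. aureus ATCC 29213 and gentamicin.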

[4] = Inhibition of Escherichia coli MurD ligase assessed as residual activity by colorimetry
Summary of the method: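 Malachite green orthophosphate detection with purified E. coli MurD. Substrates 80 μM UDP-MurNAc-L-Ala, 100 μM D-Glu, 400 μM ATP; 5% DMSO final. Incubated 37 C for 15 min, A650 read. IC50 from seven concentrations run in triplicate.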

Pseudomonas aeruginosa = assay: Antimicrobial activity against Pseudomonas aeruginosa ATCC 27853 by microdilution method; format: functional; conditions: in the assay text read “macrodilution” for “microdilution”
Summary of the method: as §1

Staphylococcus aureus = assay: Antimicrobial activity against Staphylococcus aureus ATCC 29213 by microdilution method; format: functional; conditions: in the assay text read “macrodilution” for “microdilution”
Summary of the method: as §1

residual activity (Escherichia coli [1]): 87%
SMILES: O=C(O)CC[C@H](NC(=O)c1ccc(CNc2cccc(/C=C3\SC(=O)NC3=O)c2)cc1)C(=O)O

residual activity (Escherichia coli [1]): 85%
SMILES: O=C(O)CC[C@@H](NC(=O)c1ccc(CNc2cccc(/C=C3\SC(=O)NC3=O)c2)cc1)C(=O)O

MIC (Enterococcus faecalis): > 128 µg/mL
MIC (Escherichia coli [3]): > 128 µg/mL
IC50 [4]: 174 µM
MIC (Pseudomonas aeruginosa): > 128 µg/mL
MIC (Staphylococcus aureus): > 128 µg/mL
SMILES: O=C(O)CC[C@@H](NC(=O)c1ccc(CNc2cccc(/C=C3\SC(=S)NC3=O)c2)cc1)C(=O)O

IC50 [4]: 206 µM
SMILES: O=C(O)CC[C@H](NC(=O)c1ccc(CNc2cccc(/C=C3\SC(=S)NC3=O)c2)cc1)C(=O)O

Second part, the molecule before the results:

SMILES: O=C(O)CC[C@@H](NC(=O)c1cccc(CNc2cccc(/C=C3\SC(=O)NC3=O)c2)c1)C(=O)O
residual activity (Escherichia coli [1]): 87%

SMILES: O=C(O)CC[C@@H](NC(=O)c1ccc(CNc2ccc(/C=C3\SC(=O)NC3=O)cc2)cc1)C(=O)O
residual activity (Escherichia coli [1]): 70%

SMILES: O=C(O)CC[C@@H](NC(=O)c1cccc(CNc2ccc(/C=C3\SC(=O)NC3=O)cc2)c1)C(=O)O
IC50 [2]: 35 µM

SMILES: O=C(O)CC[C@@H](NC(=O)c1cccc(CNc2ccc(/C=C3\SC(=S)NC3=O)cc2)c1)C(=O)O
MIC (Enterococcus faecalis): > 128 µg/mL
MIC (Escherichia coli [3]): > 128 µg/mL
IC50 [2]: 49 µM
IC50 [4]: 45 µM
MIC (Pseudomonas aeruginosa): > 128 µg/mL
MIC (Staphylococcus aureus): > 128 µg/mL

SMILES: O=C(O)CC[C@H](NC(=O)c1ccc(CNc2ccc(/C=C3\SC(=S)NC3=O)cc2)cc1)C(=O)O
residual activity (Escherichia coli [1]): 68%

SMILES: O=C(O)CC[C@H](NC(=O)c1ccc(CNc2ccc(/C=C3\SC(=O)NC3=O)cc2)cc1)C(=O)O
residual activity (Escherichia coli [1]): 88%

SMILES: O=C(O)CC[C@@H](NC(=O)c1ccc(CNc2ccc(/C=C3\SC(=S)NC3=O)cc2)cc1)C(=O)O
residual activity (Escherichia coli [1]): 74%

SMILES: O=C(O)CC[C@@H](NC(=O)c1cccc(CNc2cccc(/C=C3\SC(=S)NC3=O)c2)c1)C(=O)O
residual activity (Escherichia coli [1]): 39%

Source: ChEMBL document CHEMBL1240528, “Discovery of novel 5-benzylidenerhodanine and 5-benzylidenethiazolidine-2,4-dione inhibitors of MurD ligase” (J Med Chem, 2010)
